KCNK9 block: inhibitors of human KCNK9 two-pore domain potassium channel; HEK293 KCNK9, FluxOR thallium flux fluorescence; stronger effect = lower value; 310,000 compounds, 1.2% hits; B-score at 10 µM;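 active = ratio B-score over 3 SD below the library mean, with starting fluorescence within 5 SD of its mean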;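 note: negative B-score means less thallium flux so channel inhibition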
Kir21 inh: Kir2.1 (mouse) channel inhibition; 310,000 compounds, 0.85% hits; B-score at 10 µM; HEK293-Kir2.1, FluxOR thallium flux fluorescence; stronger effect = lower value; AID 1672;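 active = fluorescence ratio B-score at or below minus 3 SD of library scores, with starting-brightness B-score within 2 SD, cut at about -4.2 in these data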;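 note: channel flux triggered by added potassium and thallium sulfate stimulus; B-score of peak minus minimum fluorescence over baseline after thallium stimulus; more negative B-score means stronger Kir2.1 block with less thallium influx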
hERG protect: shields human hERG channel from block by proarrhythmic agents. 310,000 compounds, 0.51% hits. CHO-hERG, FluxOR thallium flux, dofetilide IC70 present. AID 1511. activation (rescue from dofetilide block), less the hit threshold, % at 10 µM;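 active = activation above the mean of controls blocked by dofetilide plus 5 SD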;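 note: thallium influx through hERG after potassium depolarization seen as dye fluorescence rise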
KCNK3 block: human KCNK3 channel inhibition, primary screen; O14649; CHO-KCNK3 thallium flux, FluxOR fluorescence; stronger effect = lower value; B-score at 10 µM; 340,000 compounds, 0.84% hits; AID 602410;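 active = B-score under library mean minus 4 SD, starting fluorescence ratio at most library mean plus 5 SD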;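 note: more negative B-score means stronger inhibition of thallium flux through KCNK3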
Target sequence (O14649 whole entry, looked up): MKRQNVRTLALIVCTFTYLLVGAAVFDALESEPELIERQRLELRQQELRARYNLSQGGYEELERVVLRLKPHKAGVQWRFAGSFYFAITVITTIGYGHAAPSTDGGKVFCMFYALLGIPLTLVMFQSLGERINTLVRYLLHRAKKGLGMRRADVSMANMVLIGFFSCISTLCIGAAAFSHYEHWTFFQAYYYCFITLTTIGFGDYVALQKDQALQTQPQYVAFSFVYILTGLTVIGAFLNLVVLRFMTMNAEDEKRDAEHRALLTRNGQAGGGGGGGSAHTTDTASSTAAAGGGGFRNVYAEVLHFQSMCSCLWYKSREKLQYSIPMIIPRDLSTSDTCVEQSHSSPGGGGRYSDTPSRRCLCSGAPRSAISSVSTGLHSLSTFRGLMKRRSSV
KCNQ1 pot: potentiators or activators of human KCNQ1 potassium channel; CHO-K1 KCNQ1, thallium flux FluxOR fluorescence; stronger effect = higher value; P51787; AID 2648; 310,000 compounds, 0.35% hits; B-score at 10 µM;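 active = fluorescence ratio B-score, a plate-corrected score, at least three library SD, with initial intensity B-score within 5 SD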
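Assay system: stable KCNQ1 CHO-K1 line; medium: assay buffer, equal DMSO in all wells; timing: 90 min dye loading and 20 min compound exposure, both at room temperature; technique: kinetic FluxOR thallium fluorescence, 10-s 1-Hz baseline, 110-s post-stimulus read; read-out basis: B score of baseline-normalized fluorescence ratio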
KCNQ1 block: blocks the human KCNQ1 potassium channel; CHO-K1 KCNQ1, FluxOR thallium flux fluorescence; stronger effect = higher value; P51787; B-score at 10 µM; 310,000 compounds, 1.3% hits;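 active = compounds whose thallium flux B-score, printed positive for inhibition, exceeds three library SD while starting fluorescence stays within three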;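 note: channel opened by potassium depolarization with thallium stimulus after 20 min compound exposure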
KCNK3 confirm: human KCNK3 channel inhibition, confirmation assay. 2,400 compounds, 99% hits. shares compounds with KCNK3 block. CHO-KCNK3 thallium flux, FluxOR fluorescence; 0% buffer, 100% carvedilol maximal block. ratio percent of control, % at 10 µM. AID 651638;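 active = ratio percent of control, averaged over triplicates, above buffer control mean plus 5 SD, cut at about 64% in these data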;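 note: ratio is the fluorescence rise from min to max over baseline after thallium stimulus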
KCNK3 uninduced: counter-screen for KCNK3 inhibitors: effect in non-induced cells; thallium flux ratio (lower = more inhibition) at 10 µM; non-induced KCNK3 parental cells, FluxOR thallium flux; stronger effect = lower value; shares compounds with KCNK3 block; AID 651747; 2,400 compounds, 40% hits;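 active = thallium flux ratio, averaged over three wells, more than 5 SD below the buffer control mean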;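 note: host cells are CHO cells without KCNK3 induction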
Each line names hits and unclear results; the compound was inactive in the other large screens (follow-up assays come after a bar, where shown). Compounds with a hit are over-represented: about 3.8% of the library has one in this group of screens.

COc1ccccc1C(=O)Nc1c(C(=O)N(CCN(C)C)Cc2ccco2)oc2ccccc12	KCNK3 block -11 | KCNK3 confirm 125 | KCNK3 uninduced 0.14
O=C(Cc1ccccc1F)Nc1ccccc1N1CCCC1	KCNK3 block -9.1 | KCNK3 confirm 89 | KCNK3 uninduced inactive
COc1ccccc1NS(=O)(=O)c1cccc(NC(=O)c2sc3ccccc3c2Cl)c1	KCNK3 block -9.1 | KCNK3 confirm 96 | KCNK3 uninduced inactive
CCOC(=O)C1=C(C)N=C2SC(C)C(=O)N2C1c1ccc(C(=O)OC)cc1 (configuration not stated)	none
Cc1cc(C)cc(NC(=S)N(CCN2CCCCC2)Cc2ccco2)c1	KCNK3 block -8.9 | KCNK3 confirm 90 | KCNK3 uninduced inactive
CC(=O)Nc1ccc(S(=O)(=O)NCCC(=O)N2CCCCC2)cc1	none
COc1ccc(Cl)cc1NC(=O)CN(C)C(=O)c1ccc(N2CCCCCC2)c([N+](=O)[O-])c1	KCNK3 block -12 | KCNK3 confirm 107 | KCNK3 uninduced inactive
Cc1ccc(NC(=O)c2nc(S(=O)(=O)Cc3ccccc3)ncc2Cl)cc1	none
COc1ccc(CCNC(=O)CSc2cn(Cc3cccc(C)c3)c3ccccc23)cc1OC	KCNK3 block -9.2 | KCNK3 confirm 105 | KCNK3 uninduced inactive
CC1CCN(CCCNC(=O)C2CC(=O)N(CCc3ccccc3)C2)CC1 (configuration not stated)	none
COc1ccccc1CNC(=O)COC(=O)c1ccc(C)c(S(=O)(=O)N2CCOCC2)c1	none
Cc1cccc(-c2cc3nc4c(c(N5CCCC(O)C5)n3n2)CCC4)c1 (configuration not stated)	KCNK3 block -10 | KCNK3 confirm 103 | KCNK3 uninduced inactive
Cc1cccc(OCCCSc2nc3ccccc3[nH]2)c1	KCNK3 block -8.9 | KCNK3 confirm 126 | KCNK3 uninduced 0.12
COc1ccc(Br)cc1CNC(=O)c1ccc2c(c1)N(C)CCS2	KCNK3 block -10 | KCNK3 confirm 106 | KCNK3 uninduced inactive
O=C(Cn1cnc([N+](=O)[O-])n1)c1ccc(O)c(O)c1	KCNK9 block -8, KCNK3 block -9.2 | KCNK3 confirm 79 | KCNK3 uninduced inactive
CCc1ccc(CCC(=O)Nc2sc(C)c(C)c2C(=O)OC)o1	none
CC1=Nc2ccc(C)cc2/C1=C/c1c(N)n2oc(C)cc2nc1=O	none
O=C(NCCC(c1ccccc1)c1ccccc1)c1ccc(Br)o1	KCNK3 block -9.7 | KCNK3 confirm 114 | KCNK3 uninduced inactive
COc1ccc(OCC(=O)Nc2ccc(C(=O)Nc3ccccc3C(=O)O)cc2)cc1	none
O=C(COc1c(Cl)cccc1Cl)Nc1ccccc1N1CCCC1	KCNK3 block -9.1 | KCNK3 confirm 121 | KCNK3 uninduced 0.13
Cc1c(C#N)c2ncnc(-c3ccccc3)c2n1-c1ccccc1	none
O=S(=O)(NC(=NCCc1ccc(Cl)cc1)c1ccccc1Cl)c1cccs1	KCNK3 block -8.9 | KCNK3 confirm 114 | KCNK3 uninduced 0.16
CN(C)CCN(C(=O)c1ccc2c(c1)OCCO2)c1nc2ccc(Cl)cc2s1	none
CCOC(=O)c1ccc(COC(=O)CCc2nc3ccccc3[nH]c2=O)o1	none
O=C(O)C(=O)/C(=C\c1cccc2ccccc12)c1ccc2ccccc2n1	KCNK3 block -9.1 | KCNK3 confirm 137 | KCNK3 uninduced inactive
CCOC(=O)C(C)c1c(C(=O)c2ccc(C)nc2)c2ccccc2n1C (configuration not stated)	none (no result: KCNK3 block)
Cc1cccc(OCC(=O)Nc2ccccc2N2CCCC2)c1C	KCNK3 block -9.8 | KCNK3 confirm 118 | KCNK3 uninduced 0.14
CCCCOc1ccc2ccccc2c1C=O	KCNK3 block -15 | KCNK3 confirm 129 | KCNK3 uninduced inactive
Cc1c(N(C)S(=O)(=O)c2ccc(Cl)c(C(=O)N3CCC(C(N)=O)CC3)c2)c(=O)n(-c2ccccc2)n1C	none
CC(NCCC1(C(C)C)CCOC(C)(C)C1)c1cccs1 (configuration not stated)	none
CC(=O)N/C(=N\OCc1ccc(Br)cc1)c1nonc1NC(C)=O	none
